Assay results taken from ChEMBL document CHEMBL1795240, “Synthesis and anti-Trypanosoma cruzi activity of β-lapachone analogues” (Eur J Med Chem, 2011).

Experiments:
Trypanosoma cruzi [1] = assay: Antitrypanosomal activity against bloodstream trypomastigote form of Trypanosoma cruzi Y isolated from albino mouse blood after 24 hrs; assay type: functional, organism-based
Procedure, shortened: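 Y-strain bloodstream trypomastigotes taken from infected albino mice at peak parasitaemia, isolated by differential centrifugation, and resuspended at 10^7 cells/mL in DMEM with 10% mouse blood. Compounds were added from DMSO stocks, with final DMSO never above 0.1%.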

Trypanosoma cruzi [2] = assay: Ratio of Benzidazole IC50 to compound IC50 for bloodstream trypomastigote form of Trypanosoma cruzi Y; assay type: functional

Row | IC50 (Trypanosoma cruzi [1]) | EC50 (Trypanosoma cruzi [1]; read-out: ED50 (the source's name)) | SMILES | Ratio IC50 (Trypanosoma cruzi [2])
1 | 1.3 µM | – | CC1(C)CCC2=C(O1)c1ccccc1C1(CO1)C2=O (centres undefined) | –
2 | 132 µM | – | CCOc1ccc(C2CCC3=C(O2)c2ccccc2C(=O)C3=O)cc1 (centres undefined) | –
3 | 20 µM | – | CC1(C)CCc2c(c3ccccc3c3nc(-c4c[nH]c5ccccc45)[nH]c23)O1 | –
4 | 35.4 µM | – | O=C1C(=O)c2ccccc2C2=C1C[C@@H]1CCCO[C@@H]1O2 | –
5 | 20.2 µM | – | O=C1C(=O)c2ccccc2C2=C1CCC(c1ccc(Cl)cc1)O2 (centres undefined) | –
6 | 331 µM | – | CCOC1CC[C@H]2CC3=C(O[C@H]2O1)c1ccccc1C(=O)C3=O (some centres undefined) | –
7 | > 4000 µM | – | Cc1ccc(C2CC(c3ccc([N+](=O)[O-])cc3)C3=C(O2)c2ccccc2C(=O)C3=O)cc1 (centres undefined) | –
8 | 97.6 µM | – | O=C1C(=O)c2ccccc2C2=C1CCC(c1ccc(F)cc1)O2 (centres undefined) | –
9 | 1860 µM | – | Cc1ccc(C2CC(c3cccs3)C3=C(O2)c2ccccc2C(=O)C3=O)cc1 (centres undefined) | –
10 | 688 µM | – | Cc1ccc(C2CCC3=C(O2)c2ccccc2C(=O)C3=O)c(C)c1 (centres undefined) | –
11 | 161 µM | – | O=C1C(=O)c2ccccc2C2=C1C[C@@H]1CCC=C[C@@H]1O2 | –
12 | 121 µM | – | COc1ccc(C2CCC3=C(O2)c2ccccc2C(=O)C3=O)cc1 (centres undefined) | –
13 | 62.6 µM | – | O=C1C(=O)c2ccccc2C2=C1C[C@@H]1CC=C[C@@H]1O2 | 2
14 | 86.3 µM | – | CC1(C)OC2=C(C(=O)C(=O)c3ccccc32)C1Nc1ccccc1 (centres undefined) | –
15 | 123 µM | – | CC1(c2ccccc2)CCC2=C(O1)c1ccccc1C(=O)C2=O (centres undefined) | –
16 | 880 µM | – | COC1CC[C@H]2CC3=C(O[C@H]2O1)c1ccccc1C(=O)C3=O (some centres undefined) | –
17 | 56 µM | – | O=C1C(=O)c2ccccc2C2=C1CCC(c1ccccc1)O2 (centres undefined) | 2
18 | – | 61.3 µM | CC1(C)CCc2c(c3ccccc3c3nc4cc(Nc5ccccc5)/c(=N/c5ccccc5)cc-4n(-c4ccccc4)c23)O1 | –
19 | 849 µM | – | Cc1ccc(C2CC(c3ccccc3)C3=C(O2)c2ccccc2C(=O)C3=O)cc1 (centres undefined) | –
20 | 51.4 µM | – | Cc1ccc(C2CCC3=C(O2)c2ccccc2C(=O)C3=O)cc1 (centres undefined) | 2
21 | 25 µM | – | CC1(C)CCc2c(c3ccccc3c3nc(-c4ccc5c(c4)OCO5)oc23)O1 | –
